# Experimental data reported in the EternaBench riboswitch data.
# Tested on: MS2 coat protein
# Test: apparent Kd, MS2 coat protein; higher = weaker binding; RNA-MaP array; FMN 200 µM where present
# Procedure, shortened: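 Designs on Illumina sequencing-chip clusters, transcribed by stalled E. coli RNA polymerase, were exposed to SNAP-549-labelled MS2 coat protein in doubling steps from 0.7 or 1.5 nM up to 3 µM, without and then with constant ligand. The buffer held 100 mM Tris-HCl pH 7.5, 80 mM KCl, 4 mM MgCl2, BSA, DTT, yeast tRNA and Tween-20. Apparent Kd values are medians of filtered per-cluster binding-curve fits to green signal normalised to red-channel RNA signal and control-cluster median Fmax.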
# [1] = designed as: ON switch for flavin mononucleotide, no ligand
# [2] = ligand present: flavin mononucleotide, designed as: ON switch for flavin mononucleotide
# [3] = designed as: OFF switch for flavin mononucleotide, no ligand
# [4] = ligand present: flavin mononucleotide, designed as: OFF switch for flavin mononucleotide
Sequence,apparent Kd [1],apparent Kd [2],apparent Kd [3],apparent Kd [4]
AGCGUACAAGCUAACAUGAGGAUCACCCAUGUGGACUCAUGCGAGGAUAUCGGGAAGGAGGAUUCCGAGAAGGUGCGGUGAGCC,148 nM,38.1 nM,–,–
AGCUAAAUGUCAGGAUAUGCCCGCCAGGUGGAAGCAGAAGGGACAUACCAGACAUGAGGAUCACCCAUGUAAACUGGGUAAGAA,142 nM,126 nM,–,–
AGCUACGUUUCGUAGCAGCUAGGUGAGGAUAUCCUUUUACAUGAGGAUCACCCAUGUUAGCCAUGGGAGAAGGCGCCUAGAAAG,498 nM,37.7 nM,–,–
AGCUACGUUUCGUAGCAGCUAGGUGAGGAUAUUCAAUUUUUCACAUGAGGAUCACCCAUGUAUGAAAAGAAGGCGCCUAGAAAG,4.45 nM,4.04 nM,–,–
AGCUACGUUUCGUAGCAGUGUCAUCGAGAAGGCCCUGACAUGAGGAUCACCCAUGUUGUUACAUGGGAGGAUAUCGAUGAUACC,13.3 nM,5.32 nM,–,–
AGCUACGUUUCGUAGCAGUGUCAUCGAGAAGGCUCAUUAACAUGAGGAUCACCCAUGUAUUCAUGGGAGGAUAUCGAUGAUACA,131 nM,9.22 nM,–,–
AGCUAGUCAGGAUAUACGAAAAUGUCAGAGGCUGUGAAGGGACAUGAGGAUCACCCAUGUAGAAGGGACUAGCA,–,–,96.8 nM,136 nM
AGCUAGUCAGGAUAUACGAACAUGUCGCCCGACGUGAAGGGACAUGAGGAUCACCCAUGUAGAAGGGACUAGCA,–,–,135 nM,348 nM
AGCUGUGGCCGAGGAUAUACAUCCUUUAUAACCGAUGAAUAUCAUCGGACAUGAGGAUCACCCAUGUAGAAGGCGGUCUCAGCA,–,–,149 nM,750 nM
AGCUGUGGCCGAGGAUAUCUAAAUUCUUAAAACGAAAUAUAAUCGAACAUGAGGAUCACCCAUGUAGAGAAGGCGGUCUCAGCA,–,–,19.8 nM,20.7 nM
AGCUGUGGCCGAGGAUAUCUACCUUCAAUAACCGAAAUAUAAUCGGACAUGAGGAUCACCCAUGUAGAGAAGGCGGUCUCAGCA,–,–,14.8 nM,96.2 nM
AGCUGUGGCCGAGGAUAUCUAUCCAAUAUAACCGAAAUAUAAUCGGACAUGAGGAUCACCCAUGUAGAGAAGGCGGUCUCAGCA,–,–,19.8 nM,25.5 nM
AGGCAAUCAGGAUAUACAUGAGGAUCACCCAUGUGUACAAAGCACAUCCGAUCUAGAUGUAGAAGGGAUAUGCA,–,–,19.1 nM,35.8 nM
AGGGAGUAAGGAUAUGCUGCUCGUCACUUGCGUGAUGAGUAGCAGAAGGUACAUGAGGAUCACCCAUGUAAAGA,–,–,30 nM,22.9 nM
AGGUAACAUGAGGAUCACCCAUGUCAGGAUAUCAUGAAGAGGAGAUUAGAGGAGAGGUUGAGAAGGGACUAUAU,–,–,76 nM,57.4 nM
AGGUACCAUGUUAGGAUAUCACUGACUAACGUCGCUGAGAAGGAACAUGAGGAUCACCCAUGUGCCGGGCUCUU,–,–,20.9 nM,50.8 nM
AGGUAUCCUGAGAAAUUUCUCCACAUGAGGAUCACCCAUGUAGAGGAUAUCGACGCUGUGCGGUUCGAGAAGGCUACACUAAAA,–,–,–,15.3 nM
AGGUGACAUGAGGAUCACCCAUGUUGCAUAAAACAAGGAUAUGGGUGGCGGGAUCGCCAAUCAGAAGGUGUUCCGA,44.1 nM,36.9 nM,–,–
AGGUUUGGAGAGAAGGGCUAAUGGGUUUCGUUUGAGGUAUUCGCAACAUGAGGAUCACCCAUGUAGCAGGAUAUCUCAAAACUA,–,–,4.88 nM,7.95 nM
AGUAACAGAGGAUAUACUAUUUUAUGUGUUUGUUGUUUUGAACAUGAGGAUCACCCAUGUAGAAGGCUGAAUAA,–,–,23.9 nM,24.9 nM
AGUAACAGAGGAUAUACUGUUUUAUGUAUUUAUUAUUUUAAACAUGAGGAUCACCCAUGUAGAAGGCUGAAUAA,–,–,20.6 nM,20.3 nM

Sequence,apparent Kd [1],apparent Kd [2],apparent Kd [3],apparent Kd [4]
AGUAAGAUGCAGAAGGUGUCAGCGAGAGCUGUACAUGAGGAUCACCCAUGUUGUCGGUGACGACACAAGGAUAUGCAUCUUACA,24.7 nM,6.28 nM,–,–
AGUAAGAUGCAGAAGGUGUUAGCUAGAGCUACGACAUGAGGAUCACCCAUGUAAAACCGCCCGUACAAGGAUAUGCAUCUUACA,6.12 nM,5.54 nM,–,–
AGUACCAUGUAGAAGGGAUAUCUGAUUCAGAUAUCAGGAUAUACAUGAGGAUCACCCAUGUAAAUGUACUCCAGGAAACUGGAA,–,–,18 nM,48 nM
AGUACUACAGGAUAUACGAGGGAGGUCCACGUGACCCUUAUACAUGAGGAUCACCCAUGUAGAAGGGUAGUACA,–,–,80.3 nM,16.4 nM
AGUAGACAAGGAUAUACAUGAGGAUCACCCAUGUGUGAAGGCCAGGAGGCUCCUCCCUGUAGAAGGUGUCGAGU,–,–,104 nM,293 nM
AGUAGAUCAGGAUAUACGUAAAUGGUAAUUAUGUAACUUCAACAUGAGGAUCACCCAUGUAGAAGGGAUCUACA,–,–,14.6 nM,15.1 nM
AGUAUUGUAGGGUAUCCAACAUGAGGAUCACCCAUGUACCAGAGAAGGACCCGUGCAUUGCUCGGGUAGGAUAUCUGCGCAUCA,–,–,19.4 nM,172 nM
AGUCAGACAGGAUAUACGUGGAUGGAACACUUAUUUCCACUACAUGAGGAUCACCCAUGUAGAAGGGUCUGACA,–,–,18.8 nM,19.7 nM
AGUCAGAGCAGAGGAUAUAUACAUGAGGAUCACCCAUGUGACUGCCUAUGCUAGAAAUAGUAUGUAUAGAAGGCUGCUCUGACA,–,–,752 nM,483 nM
AGUCAUACAGGAUAUACAUGAGGAUCACCCAUGUAAAUCCUAAAUGGGUGAUCCUCAUGUAGAAGGGUAUGACA,–,–,20.7 nM,17.1 nM
AGUCCUGACGUCAGGAUAUCCGGCCAAUAGGCCAAGGAGAAGGGACAUGAGGAUCACCCAUGUGCUUGGGUCCG,–,–,23.2 nM,40.2 nM
AGUGACUACGUAGGAUAUUAAUUCAUGGACUACAUGAGGAUCACCCAUGUUUAUUUAACAUCAGCUAAGAAGGACGUGGUCACA,16.6 nM,8.5 nM,–,–
AGUGAUUGCUGUGUCAGUUCACAUGAGGAUCACCCAUGUAGCUAGGAUAUCCGCAGUUACUGCUAGGAGAAGGAGCAAGGUGGC,–,–,8.6 nM,12.1 nM
AGUGCGUAUGUGAGGAUAUGCUGGUCCUUGGAUCGGCAGAAGGCACAUGAGGAUCACCCAUGUGGUGUCGUACC,–,–,244 nM,34 nM
AGUGCUAUGUAGAAGGCAGAUCUGAUUCAGAUCUGAGGAUAUACAUGAGGAUCACCCAUGUUAUGCACCAGCACGAGAGUGCAC,–,–,7.91 nM,16.8 nM
AGUGUAUCCCUAGGAUAUGCACAUGAGGAUCACCCAUGUAAACCCGCGCAGGCUCUUCUCAUGUCGCAGAAGGAGGGACCCGGA,–,–,311 nM,39.6 nM
AGUGUCAUCGAGAAGGCCUCAACAUGAGGAUCACCCAUGUUGUAAUAUGGGAGGAUAUCGAUGAUACAGCUACGUUUCGUAGCG,19.9 nM,5.82 nM,–,–
AGUGUCAUCGAGAAGGCCUCAUGAACAUGAGGAUCACCCAUGUAAAAUGGGAGGAUAUCGAUGAUACAGCUACGUUUCGUAGCA,74.4 nM,28.5 nM,–,–
AGUGUCAUCGAGAAGGCCUCGACAUGAGGAUCACCCAUGUUGUUAUAUGGGAGGAUAUCGAUGAUACAGCUACGUUUCGUAGCA,51.6 nM,14.7 nM,–,–
AGUGUGGGAGGAUAUACAUGAGGAUCACCCAUGUGAGUUGGCUCACAUGCUACGCUUCGUAGAAGGCCCAAAGA,–,–,88.8 nM,290 nM
AGUGUGUGGCAGGAUAUGCAAUUUGUAAGUAUUGCAGAAGGGUCUACAUGAGGAUCACCCAUGUGUGCGGUUGA,–,–,721 nM,477 nM
